The target of assay [1] is muscarinic acetylcholine receptor M2. As to conditions: cited from earlier work.
Assay [2] addresses muscarinic acetylcholine receptor M1. Particulars: cited from earlier work.
For another assay, the target named is histamine H3 receptor. As to conditions: cited from earlier work.
A further assay addresses σ opioid receptor. Particulars: cited from earlier work.
In a further assay the test system is carbonic anhydrase II. As to conditions: cited from earlier work.
Assay [3] deals with vesicular acetylcholine transporter. Particulars: cited from earlier work.
For assay [4], the target named is metabotropic glutamate receptor 3. As to conditions: cited from earlier work.
Assay [5] has as its target metabotropic glutamate receptor 2. Particulars: cited from earlier work.
In another assay the target is HIV type 1 protease. Particulars: cited from earlier work.
The test system of assay [6] is M5. As to the kind of experiment: Tango assay, agonist activity on M5. The format is cell-based.
A further assay has as its system muscarinic receptor M1. As to the kind of experiment: Radioligand binding assay. Particulars: no significant affinity up to 10 μM.
Another assay has as its system muscarinic receptor M2. Kind of assay: Radioligand binding assay. As to conditions: no significant affinity up to 10 μM.
The target in assay [7] is muscarinic acetylcholine receptor (mAchR) M5 (Homo sapiens, UniProt P08912). As to the kind of experiment: Radioligand binding assay.
The subject of assay [8] is muscarinic M3 receptor. As to the kind of experiment: Functional assay, agonist activity on M3. The format is cell-based.
Assay [9] relates to M5. As to the kind of experiment: Functional assay, antagonist activity on M5. The format is cell-based.
For assay [10], the system named is muscarinic M3 receptor. Kind of assay: Radioligand binding assay.
The subject of the next assay is muscarinic receptor M4. Kind of assay: Radioligand binding assay. As to conditions: no significant affinity up to 10 μM.
In assay [11] the test system is inducible human nitric-oxide synthase. As to conditions: cited from earlier work.
The test system of assay [12] is endothelial human nitric-oxide synthase. As to conditions: cited from earlier work.
Assay [13] deals with brain human nitric-oxide synthase. Particulars: cited from earlier work.
The test system of assay [14] is human sodium/glucose cotransporter 1. Particulars: cited from earlier work.
Assay [15] relates to human sodium/glucose cotransporter 2. Particulars: cited from earlier work.
A further assay concerns the target nAchR α3β4 (Rattus norvegicus, UniProt P04757+P12392). As to the kind of experiment: Radioligand binding assay. Particulars: for ligand efficiency (LE): calculated from Ki.
The target of assay [16] is human nicotinic acetylcholine receptor (nAchR) α2β4. As to the kind of experiment: Radioligand binding assay.
A further assay has as its target nAchR α4β4 (Rattus norvegicus, UniProt P09483+P12392). As to the kind of experiment: Radioligand binding assay. The gist of the method:
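Ki from radioligand binding run by the NIMH PDSP protocols. Ligand efficiency derived from Ki as LE = −RT(lnKi)/Nheavy ≈ −1.373 log10Ki/Nheavy. R is the gas constant, T is the experimental temperature in Kelvin, and Nheavy is the heavy-atom count. LE is expressed in kcal/mol/heavy atom.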

A further assay addresses 5-HT3 receptor. Particulars: antagonist; cited from earlier work.
The target of a further assay is 5-HT1B receptor. As to conditions: agonist; cited from earlier work.
For the next assay, the target named is 5-HT1A receptor. As to conditions: agonist; cited from earlier work.
For another assay, the target named is 5-HT2 receptor. As to conditions: agonist; cited from earlier work.

Sequence of nAchR α3β4 (P04757 26-499): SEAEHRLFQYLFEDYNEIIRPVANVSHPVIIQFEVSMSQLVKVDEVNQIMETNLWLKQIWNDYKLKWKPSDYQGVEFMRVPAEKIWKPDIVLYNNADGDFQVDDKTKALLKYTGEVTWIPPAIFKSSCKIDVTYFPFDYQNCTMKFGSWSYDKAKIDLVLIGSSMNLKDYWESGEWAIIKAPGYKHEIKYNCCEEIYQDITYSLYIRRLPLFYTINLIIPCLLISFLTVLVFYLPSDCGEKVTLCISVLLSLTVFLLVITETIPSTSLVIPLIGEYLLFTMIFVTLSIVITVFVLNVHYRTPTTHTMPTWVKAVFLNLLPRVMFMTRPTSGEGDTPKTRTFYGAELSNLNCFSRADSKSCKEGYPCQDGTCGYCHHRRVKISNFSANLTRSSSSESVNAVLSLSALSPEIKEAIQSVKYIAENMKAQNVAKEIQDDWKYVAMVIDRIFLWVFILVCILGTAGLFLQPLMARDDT
Sequence of nAchR α3β4 (P12392 21-495): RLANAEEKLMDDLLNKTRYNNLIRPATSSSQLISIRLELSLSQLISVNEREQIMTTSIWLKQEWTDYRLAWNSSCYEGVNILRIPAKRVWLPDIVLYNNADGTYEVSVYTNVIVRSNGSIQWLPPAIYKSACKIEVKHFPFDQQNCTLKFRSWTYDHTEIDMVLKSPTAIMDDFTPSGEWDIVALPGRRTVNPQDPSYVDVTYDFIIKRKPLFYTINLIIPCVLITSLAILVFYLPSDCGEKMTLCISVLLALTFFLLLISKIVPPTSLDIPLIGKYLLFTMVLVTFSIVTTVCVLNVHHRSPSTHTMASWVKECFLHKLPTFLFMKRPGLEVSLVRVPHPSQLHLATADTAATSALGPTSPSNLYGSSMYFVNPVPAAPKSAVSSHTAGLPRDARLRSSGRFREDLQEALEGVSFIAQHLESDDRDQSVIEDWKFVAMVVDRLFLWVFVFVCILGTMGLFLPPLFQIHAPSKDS
Sequence of muscarinic acetylcholine receptor (mAchR) M5 (P08912 whole entry): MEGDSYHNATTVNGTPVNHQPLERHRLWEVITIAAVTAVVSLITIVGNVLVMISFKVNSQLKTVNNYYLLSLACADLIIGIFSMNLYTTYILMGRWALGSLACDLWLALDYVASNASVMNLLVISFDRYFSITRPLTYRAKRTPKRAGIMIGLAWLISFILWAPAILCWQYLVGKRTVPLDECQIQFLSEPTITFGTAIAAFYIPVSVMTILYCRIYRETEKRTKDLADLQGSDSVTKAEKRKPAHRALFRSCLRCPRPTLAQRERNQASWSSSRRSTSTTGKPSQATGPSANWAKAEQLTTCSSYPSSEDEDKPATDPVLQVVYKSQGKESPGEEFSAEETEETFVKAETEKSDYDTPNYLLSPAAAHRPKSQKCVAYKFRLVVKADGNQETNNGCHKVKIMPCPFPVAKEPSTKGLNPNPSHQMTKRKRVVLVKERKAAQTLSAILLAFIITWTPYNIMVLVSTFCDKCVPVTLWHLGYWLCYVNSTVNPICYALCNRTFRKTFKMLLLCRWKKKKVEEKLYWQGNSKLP
Sequence of nAchR α4β4 (P09483 31-630): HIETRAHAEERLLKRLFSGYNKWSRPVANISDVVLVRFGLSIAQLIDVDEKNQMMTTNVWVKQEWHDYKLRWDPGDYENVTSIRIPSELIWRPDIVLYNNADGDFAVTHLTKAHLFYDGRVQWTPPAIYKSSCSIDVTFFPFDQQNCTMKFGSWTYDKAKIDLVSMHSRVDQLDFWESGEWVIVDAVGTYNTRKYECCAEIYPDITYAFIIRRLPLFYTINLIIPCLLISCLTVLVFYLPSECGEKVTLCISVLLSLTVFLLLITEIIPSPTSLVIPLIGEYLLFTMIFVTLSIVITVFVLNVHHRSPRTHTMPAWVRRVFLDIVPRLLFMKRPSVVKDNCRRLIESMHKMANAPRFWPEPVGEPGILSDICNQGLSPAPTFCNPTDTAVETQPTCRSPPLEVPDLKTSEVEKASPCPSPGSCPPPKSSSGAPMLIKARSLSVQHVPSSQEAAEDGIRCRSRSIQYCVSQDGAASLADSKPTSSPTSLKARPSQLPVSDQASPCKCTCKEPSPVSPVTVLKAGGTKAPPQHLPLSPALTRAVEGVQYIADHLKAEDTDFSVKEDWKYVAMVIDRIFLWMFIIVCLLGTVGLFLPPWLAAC
Sequence of nAchR α4β4 (P12392 21-495): as the sequence (P12392 21-495) above

In the case of `C[C@@H]1OC(=O)[C@H]2C[C@H]3CCCC[C@H]3[C@H](/C=C\[C@H]3CCC[C@H](C)N3C)[C@@H]12` [CHEMBL58824], the IC50 in assay [1] and in assay [2] was 851 nM in each case.

Regarding `C[C@@H]1CCCN1CCc1ccns1` [CHEMBL255141], on histamine H3 receptor, the Ki – broadly, a measure of affinity in units of concentration, obtained from inhibition or displacement – is 17 nM.

Regarding `CN(CCc1ccc2c(c1)OCO2)[C@@H]1CCCC[C@@H]1N1CCCC1` [CHEMBL606938], the IC50 (in general, the concentration at which inhibition is half-maximal) at σ opioid receptor is 34 nM.

Take `NS(=O)(=O)c1cc2c(s1)S(=O)(=O)CCC2` [CHEMBL333193]: the affinity in the assay on carbonic anhydrase II is listed as 3.3 nM.

Consider `OC1CCCCC1N1CCC(C2CCN(C3CCCCC3O)CC2)CC1` (stereo not shown) [CHEMBL20429], for which, in assay [3], the affinity is 200 nM.

With `C[C@@H]1OC(=O)[C@@H]2C[C@@H]3CCCC[C@@H]3[C@@H](/C=C/[C@H]3CCC[C@H](C)N3C)[C@H]12` [CHEMBL301670], the values for the IC50 in assay [1] and in assay [2] were 95.5 nM and 427 nM, respectively.

Take `N[C@@]1(C(=O)O)CS[C@H]2[C@H](C(=O)O)[C@H]21` [CHEMBL8839]: the figures for the Ki in assay [4] and in assay [5] were 4.7 nM and 40.6 nM, respectively.

On to `O=C1N(Cc2ccc(O)cc2)[C@H](Cc2ccccc2)[C@H](O)[C@@H](O)[C@@H](Cc2ccccc2)N1Cc1ccc(O)cc1` [CHEMBL35860], for which the Ki at HIV type 1 protease was 0.12 nM.

For `O=C1N(Cc2ccccc2)[C@@H](Cc2ccccc2)[C@H](O)[C@@H](O)[C@H](Cc2ccccc2)N1Cc1ccccc1` [CHEMBL148543], the Ki at HIV type 1 protease was 560 nM.

As for `CCC(=O)OC1(c2ccccc2)CCN(C)CC1C` (stereo not shown) [Alphaprodine], the “agonist activity on M5” value with M5 [6] is on record as “no agonist activity”. Moreover, the affinity with muscarinic receptor M1, with muscarinic receptor M2, in the assay on muscarinic M3 receptor [10] (no significant affinity up to 10 μM) and in the assay with muscarinic receptor M4 was greater than 10 µM in each case. In addition, in assay [7], the affinity, expressed as Ki, was 771 nM. Moreover, the “ligand efficiency (LE)” value in [7] (calculated from Ki) is 0.442 kcal/mol/heavy atom. Also, in the assay on muscarinic M3 receptor [8], the “agonist activity on M3” value is reported as “no agonist activity”. In addition, in the assay with M5 [9], the “antagonist activity on M5” value is “antagonist”. Further, the “binding to M3” value in the assay with muscarinic M3 receptor [10] was “did not bind”.

Turning to `NC1=NCCCS1` [CHEMBL306541], the IC50 in assay [11] was 2900 nM; in assay [12], 7.1 µM; in assay [13], 3200 nM.

As for `OC1CCCCC1N1CCC(C2CCCCC2)CC1` (stereo not shown) [CHEMBL21309], in assay [3], the affinity is reported as 40 nM.

As for `CCOc1ccc(Cc2cc([C@@H]3O[C@H](CO)[C@@H](O)[C@H](O)[C@H]3O)ccc2Cl)cc1` [CHEMBL3125318], the IC50 was 3100 nM in assay [14] and […] in assay [15].

Turning to `N[C@@]1(C(=O)O)C[S+]([O-])[C@H]2[C@H](C(=O)O)[C@H]21` (stereo partly shown) [CHEMBL218710], the Ki was 447 nM in assay [4] and 508 nM in [5].

Turning to `NC1CCCC1c1ccccc1` (stereo not shown) [cypenamine], the Ki came out at 2.69 µM at nAchR α3β4, 4.65 µM in [16] and 4.11 µM on nAchR α4β4. Also, the “ligand efficiency (LE)” value on nAchR α3β4 is recorded as 0.637 kcal/mol/heavy atom; on nAchR α4β4 (calculated from Ki), 0.616 kcal/mol/heavy atom.

For the molecule `NC1=NCCCSC1` [CHEMBL186856], the results for the half-inhibitory concentration (IC50) in assay [11], in [12] and in [13] were 1200 nM, 10.5 µM and 2800 nM, respectively.

Take `CN(CCc1ccc2ccccc2c1)[C@H]1CCCC[C@H]1N1CCCC1` [CHEMBL606937]: at σ opioid receptor, the IC50 is 37 nM.

For the molecule `C[C@@H]1CCCN1CCc1ccccn1` [CHEMBL270807], the Ki on histamine H3 receptor was 200 nM.

Regarding `NS(=O)(=O)c1cc2c(s1)SCCC2=O` [CHEMBL158261], the affinity in the assay on carbonic anhydrase II is listed as 3.6 nM.

In the case of `Clc1cccc(SC2CCNCC2)n1` [Anpirtoline], the Ki on nAchR α3β4 was 3.41 µM; on 5-HT3 receptor, 30 nM; at 5-HT1B receptor, 28 nM; at 5-HT1A receptor, 150 nM; on 5-HT2 receptor, 1490 nM. Further, on nAchR α3β4, the “ligand efficiency (LE)” value is recorded as 0.536 kcal/mol/heavy atom.

In the case of `N#Cc1ccc(Cc2cc([C@@H]3O[C@H](CO)[C@@H](O)[C@H](O)[C@H]3O)ccc2Cl)cc1` [CHEMBL1807550], the results for the half-maximal inhibitory concentration (IC50) in [14] and in assay [15] were 10 nM and 10 µM, respectively.

Values taken from publication PMC6075869 (Journal of medicinal chemistry, 2017).
